Published values of several laboratories.
Compare with care: the assays were run in different laboratories.
Target: Protein kinase C theta type (PRKCQ, Homo sapiens, UniProt Q04759)

Compound	observed	action	technique	tested at	endpoint	result
CCC(=O)N[C@@H]1CC[C@H](C(=O)N(C)c2ccc(-c3nc4ccccc4o3)cc2)C1	cell-free assay		competition with immobilised ligand	1 µM	remaining binding	76%
Nc1ncnc2occ(-c3ccc(NC(=O)Nc4cc(C(F)(F)F)ccc4F)cc3)c12	cell-free assay			20 µM	remaining signal	13%
Cc1sc(C(=O)NC2COC2)cc1-n1cc(NC(=O)Nc2c(F)cccc2Cl)cn1	enzyme activity	inhibitor		10 µM	remaining activity	96.9%
CC[C@H](CO)Nc1nc(NCc2ccccc2)c2ncn(C(C)C)c2n1	cell-free assay			0.5 µM	remaining signal	90%
CC1=C(C#N)[C@@H](c2ccc3[nH]nc(C)c3c2)C(C#N)=C(c2ccc(Cl)cc2)N1	cell-free assay		competition with immobilised ligand	1 µM	remaining binding	100%
CC(C)(O)[C@H]1CC[C@H](Nc2ccc3ncc(-c4cccc(C(F)(F)F)c4)n3n2)CC1	enzyme activity	inhibitor		1 µM	remaining activity	86.1%
CCN(CC)CCNC(=O)c1c(C)[nH]c(/C=C2\C(=O)Nc3ccc(F)cc32)c1C	enzyme activity	inhibitor		10 µM	inhibition	11%
Cn1cnc(Br)c1C1=CN(c2ncnc3[nH]cnc23)CCS1	enzyme activity	inhibitor	radiometric	2 µM	inhibition	97.9%
Nc1cnc(N2CCc3cc(S(=O)(=O)Nc4c(F)cc(Cl)cc4F)cc(N4CCCC4=O)c32)nc1	cell-free assay		competition with immobilised ligand	1 µM	remaining binding	89%
CNCc1ccc(-c2cc(-c3nc(-c4ccc(S(=O)(=O)C(C)C)cc4)cnc3N)on2)cc1	enzyme activity	inhibitor		2 µM	inhibition	0%
COc1cc2ncnc(Nc3ccc(Oc4ccccc4)cc3C)c2cc1OC	enzyme activity	inhibitor		1 µM	inhibition	2%
O=C(Nc1cnn(-c2csc(C(=O)NC3COC3)c2)c1)Nc1ccccc1Cl	enzyme activity	inhibitor		5 µM	remaining activity	114%
CN(C)C1CCN(CC#Cc2nn(C3CCCC3)c3nc(NCc4ccccc4)ncc23)C1 (stereo not drawn)	enzyme activity	inhibitor	FRET	1 µM	inhibition	19%
COc1ccc2c(c1)O[C@H](c1ccc(OC)c(OC)c1)C[C@@H]2NC(=O)C1(c2ccc3c(c2)OC(F)(F)O3)CC1	cell-free assay		competition with immobilised ligand	1 µM	remaining binding	100%
C=CC(=O)Nc1cc(Nc2nccc(Nc3cc(Cl)c(F)cc3C(C)(C)O)n2)c(OC)cc1N1CC[C@@H](N(C)C)C1	enzyme activity	inhibitor		1 µM	inhibition	17%
Cc1cnc(NC2CCOCC2)nc1-n1cnc(C(=O)NC(CN)c2cc(F)cc(Cl)c2)c1 (stereo not drawn)	enzyme activity	inhibitor	radiometric	1 µM	remaining activity	99%
Cc1cc(NC(=O)c2cccc3cc(-c4cccc5[nH]nc(N)c45)ccc23)ccc1F	enzyme activity	inhibitor		0.1 µM	activity vs control	93%
Cn1cncc1C1=CN(c2ncnc3[nH]cnc23)CCS1	enzyme activity	inhibitor	radiometric	2 µM	inhibition	97.9%
CC(C)(C)c1nc2c(s1)c1nc(N)ncc1c1ccc(NS(=O)(=O)c3c(F)cccc3F)c(F)c12	enzyme activity	inhibitor	radiometric	1 µM	remaining activity	115%
O=C(NCc1ncc(C(F)(F)F)cc1Cl)c1ccc2c(c1)C1(CCS(=O)(=O)CC1)[C@H](C1CC1)N2S(=O)(=O)c1ccc(F)cc1	cell-free assay		competition with immobilised ligand	1 µM	remaining binding	100%
O=C1Nc2ccc(Cl)cc2C1=Cc1cc(Cl)c(O)c(Cl)c1	cell-free assay			0.5 µM	remaining signal	105%
CNC(=O)c1cc(Oc2ccc(NC(=O)Nc3ccc(Cl)c(C(F)(F)F)c3)cc2)ccn1	enzyme activity	inhibitor		0.3 µM	inhibition	3%
Cc1ccc(C(=O)NCc2ccsc2)cc1C#Cc1cn(C(C)C)c2ncnc(N)c12	enzyme activity	inhibitor		1 µM	activity vs control	105%
CS(=O)(=O)c1cc(C2(NC(=O)c3cncc4c3cnn4-c3ccc(F)cc3)CC2)ccn1	cell-free assay		competition with immobilised ligand	1 µM	remaining binding	99%
O=C1NC(=O)c2cc(Nc3ccc(F)cc3)c(Nc3ccc(F)cc3)cc21	cell-free assay			0.5 µM	remaining signal	98.7%
CCN(CC)c1ccc(C2=NNC(=O)CC2C)cc1[N+](=O)[O-] (stereo not drawn)	enzyme activity	inhibitor		10 µM	remaining activity	98%
CC(=O)N1CCC(c2ccc(C(=O)NC(=N)N)cc2C(F)(F)F)CC1	cell-free assay		competition with immobilised ligand	1 µM	remaining binding	91%
CC/C(=N\NC(=O)NCc1cccc(O)c1)c1ccc(O)c(C)c1O	enzyme activity	inhibitor		0.1 µM	inhibition	12.2%
O=C(O)c1cc(-c2ccc(C3CCNCC3)cc2)c2ccc(-c3ccc(C(F)(F)F)cc3)cc2c1	cell-free assay		competition with immobilised ligand	1 µM	remaining binding	100%
C[C@@H]1CCN(C(=O)CC#N)C[C@@H]1N(C)c1ncnc2[nH]ccc12	cell-free assay			0.5 µM	remaining signal	89%
